Assay results: ChEMBL document CHEMBL1121751, “Inhibition of thymidylate synthetase by 5-alkynyl-2'-deoxyuridylates” (J Med Chem, 1981)
Blank lines part the entries; values can stand above or below the compound they belong to. Active and inactive are the calls of the source. The rule behind the calls is not given here.

How the values were obtained:
Thymidylate synthase = molecular target: T1, Thymidylate synthase (Lactobacillus casei, UniProt P00469); test: The compound was evaluated for the inhibition of dTMP synthetase from Lactobacillus casei; parameters: species or system Lacticaseibacillus casei
T1 sequence (P00469 whole entry): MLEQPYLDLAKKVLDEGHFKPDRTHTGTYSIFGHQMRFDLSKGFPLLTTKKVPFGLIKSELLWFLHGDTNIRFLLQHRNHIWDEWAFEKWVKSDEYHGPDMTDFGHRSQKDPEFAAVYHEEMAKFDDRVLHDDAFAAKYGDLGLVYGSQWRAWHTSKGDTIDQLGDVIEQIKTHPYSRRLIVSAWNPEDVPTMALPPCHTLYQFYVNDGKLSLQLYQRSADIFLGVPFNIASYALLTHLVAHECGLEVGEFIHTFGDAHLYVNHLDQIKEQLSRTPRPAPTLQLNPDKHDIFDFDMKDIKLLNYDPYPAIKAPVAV
Summary of the method: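 dTMP synthetase came from a methotrexate-resistant strain of Lactobacillus casei and was purified. Activity was measured by a reported procedure in standard assay buffer. For time-dependent inactivation, enzyme was preincubated with nucleotide, with or without 0.1 mM CH₂-H₄folate, for up to 2 h. Aliquots were then diluted 10-fold into buffer containing 0.84 mM dUMP and 0.1 mM CH₂-H₄folate, and initial velocity was recorded.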

[1] = Compound was tested for cytotoxicity towards (Wild-type and TK-) S49 cells at 0.1 mM; Not cytotoxic; type: cell-based; conditions: mouse, s49, 100 µM
[2] = Compound was tested for cytotoxicity against Wild-type S49 cells; type: functional, cell-based; conditions: Mus musculus
Mus musculus = organism: Mus musculus; test: Effect on mutant line lacking dThd kinase (S49/TK at 0.1 mM; No effect; type: functional
[3] = Effective concentration to inhibit the growth of Wild-type S49 cells; type: functional, cell-based; conditions: Mus musculus
Summary of the method: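 Growth-inhibition assay run by a previously reported procedure on wild-type S49 cells, with a thymidine kinase-deficient S49/TK⁻ line tested alongside. The 5-alkynyl-2'-deoxyuridine nucleosides were tested up to 0.1 mM. EC₅₀ is the concentration giving half-maximal growth inhibition.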

SMILES: O=c1[nH]c(=O)n([C@H]2C[C@H](O)[C@@H](COP(=O)(O)O)O2)cc1C#CCO
Ki (Thymidylate synthase): 3000 nM

SMILES: O=c1[nH]c(=O)n([C@H]2C[C@H](O)[C@@H](CO)O2)cc1C#CCO
Cytotoxicity [1]: Non-toxic

SMILES: C#Cc1cn([C@H]2C[C@H](O)[C@@H](COP(=O)(O)O)O2)c(=O)[nH]c1=O
Ki (Thymidylate synthase): 100 nM

Effect (Mus musculus): inactive
SMILES: O=c1[nH]c(=O)n([C@H]2C[C@H](O)[C@@H](CO)O2)cc1C#CCCO
EC50 [2]: 70000 nM

SMILES: C#Cc1cn([C@H]2C[C@H](O)[C@@H](CO)O2)c(=O)[nH]c1=O
EC50 [3]: 120 nM
Effect (Mus musculus): inactive

Ki (Thymidylate synthase): 2600 nM
SMILES: CCCCC#Cc1cn([C@H]2C[C@H](O)[C@@H](COP(=O)(O)O)O2)c(=O)[nH]c1=O

Ki (Thymidylate synthase): 2000 nM
SMILES: O=c1[nH]c(=O)n([C@H]2C[C@H](O)[C@@H](COP(=O)(O)O)O2)cc1C#Cc1ccccc1

Ki (Thymidylate synthase): 200 nM
SMILES: O=c1[nH]c(=O)n([C@H]2C[C@H](O)[C@@H](COP(=O)(O)O)O2)cc1Cl

Ki (Thymidylate synthase): 1900 nM
SMILES: O=c1[nH]c(=O)n([C@H]2C[C@H](O)[C@@H](COP(=O)(O)O)O2)cc1C#CCCO

SMILES: O=c1[nH]c(=O)n([C@H]2C[C@H](O)[C@@H](CO)O2)cc1C#Cc1ccccc1
Cytotoxicity [1]: Non-toxic

SMILES: CCCCC#Cc1cn([C@H]2C[C@H](O)[C@@H](CO)O2)c(=O)[nH]c1=O
Cytotoxicity [1]: Non-toxic
